From ChEMBL document CHEMBL4480421 (Bioorg Med Chem, 2019) come the findings set out here.

Values after ≈ are worked out from the molar mass of the structure shown.

The test system of one data set is Vero. Put plainly: Cytotoxicity against African green monkey Vero cells after 72 hrs by MTS-PMS assay. Format: cell-based. The conditions noted are these: Chlorocebus sabaeus. For orientation: Tetrazolium dyes change colour on reduction, which living cells bring about.
The nature of data set [1]: Ratio of AUC in mouse to MIC90 of replicating Mycobacterium tuberculosis H37Rv after 4 days by Alamar blue assay. Put shortly:
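Mouse plasma exposure (AUC_inf, µg*h/mL) divided by the MIC90 against replicating H37Rv from the aerobic MABA assay.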
Background: Resazurin is reduced to fluorescent resorufin, in cell work by metabolically active cells.

The target of the next data set is Cytochrome P450 3A4 (Homo sapiens, UniProt P08684). Put plainly: Inhibition of CYP3A4 (unknown origin). In kind it is ADME.
Cytochrome P450 3A4, sequence (P08684 whole entry): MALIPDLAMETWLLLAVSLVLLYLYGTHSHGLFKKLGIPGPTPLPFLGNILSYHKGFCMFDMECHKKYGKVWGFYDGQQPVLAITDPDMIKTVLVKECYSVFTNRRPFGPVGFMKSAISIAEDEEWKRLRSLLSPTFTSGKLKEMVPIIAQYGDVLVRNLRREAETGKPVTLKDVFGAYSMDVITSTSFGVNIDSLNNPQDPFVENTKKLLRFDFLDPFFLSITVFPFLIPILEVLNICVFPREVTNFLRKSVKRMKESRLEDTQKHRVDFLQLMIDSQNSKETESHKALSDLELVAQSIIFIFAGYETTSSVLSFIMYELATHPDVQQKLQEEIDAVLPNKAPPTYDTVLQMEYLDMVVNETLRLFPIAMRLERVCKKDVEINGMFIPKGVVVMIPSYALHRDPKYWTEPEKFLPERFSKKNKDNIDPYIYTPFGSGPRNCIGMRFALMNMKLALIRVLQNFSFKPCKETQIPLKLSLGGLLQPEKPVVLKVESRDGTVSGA
Data set [2] can be described thus: Protein binding in human plasma. Format: ADME, cell-free. The settings on record: read-out: PPB.
The test system of data set [3] is Mycobacterium tuberculosis. Put plainly: Antitubercular activity against replicating Mycobacterium tuberculosis H37Rv after 4 days by Alamar blue assay. Format: functional. The settings on record: 96 h. Put shortly:
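MIC90 against M. tuberculosis H37Rv under aerobic, replicating conditions (MABA). Tested at the Institute for Tuberculosis Research, University of Illinois at Chicago.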

The subject of data set [4] is Mycobacterium tuberculosis. Put plainly: Antitubercular activity against non-replicating Mycobacterium tuberculosis H37Rv after 10 days by LORA. In kind it is functional. The settings on record: 240 h. Put shortly:
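MIC90 against M. tuberculosis H37Rv under non-replicating conditions (LORA). Tested at the Institute for Tuberculosis Research, University of Illinois at Chicago.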

`COc1nc2ccc(Br)cc2cc1C(c1cccc2c1OCO2)C(O)(CCN(C)C)c1cccnc1OC` (racemic): the IC50 in the data set on Vero was greater than 10 µg/mL; against Cytochrome P450 3A4, greater than 10 µM. Besides, the Ratio in data set [1] worked out at 5.73. Also, the fraction unbound in data set [2] is less than 0.001.
The compound `COc1cc(C(O)(CCN(C)C)C(c2cc3cc(Br)ccc3nc2OC)c2ccnc(OC)c2OC)c(OC)nc1OC` (racemic) yielded an IC50 with Vero greater than 10 µg/mL. The fraction unbound in data set [2] is less than 0.001.
In the data set on Vero, `CCOc1cc(C(O)(CCN(C)C)C(c2cc(OC)nc(OC)c2)c2cc3cc(Br)ccc3nc2OC)cc(OC(C)C)n1` (racemic) came in with a half-inhibitory concentration (IC50) greater than 10 µg/mL. Also, the Ratio in data set [1] is recorded as 1650. Further, in data set [2], the fraction unbound was less than 0.001.
In the data set with Vero, `COc1cc(C(O)(CCN(C)C)C(c2cc3cc(Br)ccc3nc2OC)c2cccc(OC)c2F)c(OC)cn1` (racemic) yielded a concentration for half-maximal inhibition (IC50) greater than 10 µg/mL. For the same compound, the fraction unbound in data set [2] was less than 0.001.
With `COc1cccc(C(c2cc3cc(Br)ccc3nc2OC)C(O)(CCN(C)C)c2cc(C)nc(C)c2)c1OC` (racemic), the figures for the MIC90 in data set [3] and in data set [4] were 0.04 µg/mL (≈ 0.0673 µM) and 0.07 µg/mL (≈ 0.118 µM), respectively.
In the data set on Vero, `COc1cccc(C(O)(CCN(C)C)C(c2cc3cc(Br)ccc3nc2OC)c2cccc3c2OCO3)n1` (racemic) registered an IC50 greater than 10 µg/mL. Besides, the Ratio in data set [1] was found to be 10.4. Besides, the fraction unbound in data set [2] is less than 0.001.
For `COc1cccc(C(c2cc3cc(Br)ccc3nc2OC)C(O)(CCN(C)C)c2cnc(C)cc2C)c1OC` (racemic), the Ratio in data set [1] is reported as 104. Moreover, in data set [2], the fraction unbound was less than 0.001.
Consider `COc1cnc(OC)c(C(O)(CCN(C)C)C(c2cc3cc(Br)ccc3nc2OC)c2cccc(OC)c2F)c1` (racemic), for which the IC50 with Vero was greater than 10 µg/mL. Further, in data set [2], the fraction unbound is less than 0.001.
In the case of `COc1nc2ccc(C#N)cc2cc1C(c1cccc(C)c1)C(O)(CCN(C)C)c1cccnc1OC` (racemic), the figures for the IC50 in the data set on Vero and against Cytochrome P450 3A4 were greater than 10 µg/mL and greater than 10 µM, respectively. Besides, in data set [1], the Ratio is given as 2.25. In data set [2], the fraction unbound was less than 0.001.
For `COc1nc2ccc(Br)cc2cc1C(c1cccc2c1OCO2)C(O)(CCN(C)C)c1cccnc1C` (racemic), the IC50 is greater than 10 µg/mL in the data set with Vero and greater than 10 µM against Cytochrome P450 3A4. The fraction unbound in data set [2] was less than 0.001.
On to `COc1cccc(C(c2cc3cc(Br)ccc3nc2OC)C(O)(CCN(C)C)c2cccc(C)n2)c1F` (racemic), for which the IC50 with Vero is greater than 10 µg/mL. Moreover, in data set [2], the fraction unbound is less than 0.001.
`COc1cc(C(O)(CCN(C)C)C(c2cc3cc(Br)ccc3nc2OC)c2ccnc(OC)c2OC)cnc1OC` (racemic) showed an IC50 in the data set with Vero greater than 10 µg/mL. Besides, the Ratio in data set [1] is 71.3. Moreover, the fraction unbound in data set [2] was less than 0.001.
The compound `COc1nc2ccc(C#N)cc2cc1C(c1cccc(F)c1)C(O)(CCN(C)C)c1cncc(C)c1` (racemic) yielded an IC50 in the data set on Vero greater than 10 µg/mL. Further, in data set [2], the fraction unbound was less than 0.001.
Compound `COc1cccc(C(c2cc3cc(C#N)ccc3nc2OC)C(O)(CCN(C)C)c2cc(C)nc(C)c2)c1OC` (racemic) gave a half-maximal inhibitory concentration (IC50) in the data set on Vero greater than 10 µg/mL. In data set [1], the Ratio came out at 6.17. In addition, the fraction unbound in data set [2] is less than 0.001.
Turning to `COc1cccc(C(c2cc3cc(Br)ccc3nc2OC)C(O)(CCN(C)C)c2cc(C)cnc2C)c1OC` (racemic), the IC50 with Vero is greater than 10 µg/mL. For the same compound, the Ratio in data set [1] was found to be 19.9. Further, the fraction unbound in data set [2] is less than 0.001.
For `COc1nc2ccc(Br)cc2cc1C(c1cccc(C)c1)C(O)(CCN(C)C)c1cccnc1OC` (racemic), the IC50 with Vero was greater than 10 µg/mL; against Cytochrome P450 3A4 it was greater than 10 µM. In addition, the Ratio in data set [1] stood at 19.3. Further, in data set [2], the fraction unbound is less than 0.001.
As to `COc1nc2ccc(Br)cc2cc1[C@@H](c1ccccc1)[C@@](O)(CCN(C)C)c1cccc2ccccc12` [BEDAQUILINE], the IC50 in the data set with Vero is greater than 10 µg/mL. Further, in data set [2], the fraction unbound was less than 0.001.
For `CCc1cc(C(O)(CCN(C)C)C(c2cc3cc(C#N)ccc3nc2OC)c2cccc(OC)c2F)cc(CC)n1` (racemic), in that order: greater than 10 µg/mL and less than 0.001.
The corresponding values for `CCOc1cc(C(O)(CCN(C)C)C(c2cc3cc(Br)ccc3nc2OC)c2ccnc(OC)c2OC)cc(OC(C)C)n1` (racemic) are greater than 10 µg/mL and less than 0.001.
Consider `COc1nc2ccc(Br)cc2cc1C(c1cccc(C)c1)C(O)(CCN(C)C)c1cccnc1C` (racemic), for which the IC50 is greater than 10 µg/mL in the data set on Vero and greater than 10 µM against Cytochrome P450 3A4. Also, the fraction unbound in data set [2] is less than 0.001.
The corresponding values for `COc1cccc(C(c2cc3cc(C#N)ccc3nc2OC)C(O)(CCN(C)C)c2cc(C)nc(C)c2)c1F` (racemic) are greater than 10 µg/mL, greater than 10 µM and less than 0.001.
`CCc1cc(C(O)(CCN(C)C)C(c2cc3cc(Br)ccc3nc2OC)c2cccc(OC)c2F)cc(CC)n1` (racemic) returned an IC50 in the data set on Vero greater than 10 µg/mL. The fraction unbound in data set [2] was less than 0.001.
Consider `COc1cccc(C(c2cc3cc(Br)ccc3nc2OC)C(O)(CCN(C)C)c2ccc(C)nc2)c1F` (racemic), for which the IC50 in the data set on Vero was greater than 10 µg/mL; against Cytochrome P450 3A4, greater than 10 µM. Moreover, in data set [2], the fraction unbound was less than 0.001.

As a reminder, the IC50 is the concentration needed to halve the response being measured. In general, MIC90 refers to the lowest concentration that inhibits either 90% of growth or 90% of the strains tested, depending on the study.
